In ChEMBL document CHEMBL3244308, “Potential antitumor agents. 22. Latentiated congeners of the 4'-(9-acridinylamino)methanesulfonanilides” (J Med Chem, 1977):

Key:
Blood = experiment: Stability in mouse blood assessed as 4'-(9-acridinylamino)methanesulfonanilide release at 37 degC; type: ADME, tissue-based
L1210 [1] = experiment: Antitumor activity against mouse L1210 cells subcutaneously xenografted in ip dosed C3H/DBA2 F1 hybrid mouse assessed as increase in host lifespan administered daily for 5 days starting 24 hrs post-tumor implantation; type: functional
In short: (§1)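 10⁵ L1210 cells implanted sc above the right axilla into 18.5-22.5-g C3H/DBA2 F1 mice. Daily ip dosing for 5 days from 24 h after implant, as water-soluble salts or as homogenized suspensions in aqueous methylcellulose. Groups of six mice. Increase in life span (T/C% − 100) at the optimum dose (maximal life-span increase, mg/kg/day); 50-day survivors counted.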

[2] = Lipophilic-hydrophilic balance, Rm of the compound by reversed-phase partition chromatography; type: physicochemical
Mus musculus = experiment: Toxicity in ip dosed mouse assessed as optimum dose that providing maximum increase in life span administered qd for 1 to 5 days; type: organism-based; conditions: in vivo
In short: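 Mice were C3H/DBA2 F1 hybrids weighing 18.5-22.5 g. L1210 cells (10^5) were implanted ip or sc above the right axilla. Daily ip treatment began 24 h later and continued for 5 days (dq 1-5), given in water or as a homogenized suspension in aqueous methylcellulose. The optimum dose (mg/kg/day) is the one giving maximum life-span increase (T/C% - 100). Groups were six mice; 50-day survivors were counted.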

[3] = Half life of the compound in 0.1 M mercaptoethanol buffer at pH 7.4 at 37 degC by thiolytic assay; type: physicochemical
L1210 [4] = experiment: Antitumor activity against mouse L1210 cells intraperitoneally xenografted in ip dosed C3H/DBA2 F1 hybrid mouse assessed as increase in host lifespan administered daily for 5 days starting 24 hrs post-tumor implantation; type: functional
In short: as §1, with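 “ip” for “sc above the right axilla”, “treatment” for “dosing”, “salts (methanesulfonate or hydrochloride)” for “salts”, “Read-out is increase” for “Increase”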

**Q.** Which results are given for `CC(=O)N(c1ccc(Nc2c3ccccc3nc3ccccc23)cc1)S(C)(=O)=O.Cl`?
**A.** Stability (Blood): Unstable; ILS (L1210 [1]): 68%; Rm [2]: -0.14; Activity (Mus musculus): 160 mg/kg; half-life [3]: 6.6 h; ILS (L1210 [4]): 109%
